According to ChEMBL document CHEMBL4422700, “Trichothecenes from a Soil-Derived Trichoderma brevicompactum” (J Nat Prod, 2019):
In brackets after ≈: the same amount, converted by molar mass. Activity calls are given as the source filed them. The calls are words filed in the database; no cut-off is given here.

How the values were obtained:
Plasmodium falciparum = test: Antimalarial activity against multidrug-resistant Plasmodium falciparum K1 infected in erythrocytes assessed as reduction in [3H]-hypoxanthine incorporation incubated for 24 hrs before [3H]-hypoxanthine addition and measured after 24 hrs by microplate scintillation counting based microculture radioisotope technique; format: functional, organism-based
Summary of the method: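 Ring-stage K1 culture in RPMI-1640 at 1.5% erythrocyte suspension and 1% parasitaemia, exposed to test solution at 37 °C under CO2 for 24 h. 3H-hypoxanthine (0.5 μCi per well) was then added and incubation continued 24 h. Incorporation was read by scintillation counting; % growth = CPM treated/CPM untreated × 100. Dihydroartemisinin served as standard.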

Vero = test: Cytotoxicity against African green monkey Vero cells assessed as reduction in cell viability by resazurin microplate assay; format: cell-based, Chlorocebus sabaeus
Summary of the method: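 Vero (African green monkey kidney fibroblast) cells, run in triplicate. Ellipticine served as positive control.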

KB = test: Cytotoxicity against human KB cells assessed as reduction in cell viability by resazurin microplate assay; format: functional, cell-based
Summary of the method: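 KB cells tested by resazurin microplate assay. Ellipticine served as positive control.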

Nannizzia gypsea = test: Antifungal activity against Microsporum gypseum by colorimetric broth microdilution method; format: functional
Cryptococcus neoformans = test: Antifungal activity against flucytosine-resistant, Cryptococcus neoformans ATCC 90113 by colorimetric broth microdilution method; format: functional
Candida albicans = test: Antifungal activity against Candida albicans NCPF3153 by colorimetric broth microdilution method; format: functional
[1] = Plasmodium falciparum, K1, read-out: IC50

SMILES | MIC (Nannizzia gypsea) | MIC (Cryptococcus neoformans) | MIC (Candida albicans) | IC50 (Vero; vero) | IC50 (KB; kb) | IC50 (Plasmodium falciparum; read-out: IC50) | also measured
C[C@H]1C(O)O[C@@H]2O[C@@]3(C)CC[C@H]4[C@H](C)CCC1C24OO3 (some centres not stated) |  |  |  |  |  |  | IC50 (Plasmodium falciparum; [1]): 0.0022 µM
CC1=C[C@]23O[C@@H]4C[C@@H](O)[C@](C)([C@@]2(C)CC1)[C@]4(CO)O3 | inactive | 16 µg/mL (≈ 60.1 µM) | 16 µg/mL (≈ 60.1 µM) |  |  |  | IC50 (Vero; Chlorocebus sabaeus, Vero): 15.3 µM; IC50 (KB; Homo sapiens, KB): 44.7 µM; IC50 (Plasmodium falciparum; [1]): 7.4 µM
CC(=O)O[C@@H]1C[C@H]2O[C@@H]3C[C@H](CO)CC[C@]3(C)[C@]1(C)[C@]21CO1 | inactive | inactive | inactive | 45.9 µM | 116 µM |  | IC50 (Plasmodium falciparum): Not Active
CC(=O)O[C@@H]1C[C@H]2O[C@@H]3C=C(C=O)CC[C@]3(C)[C@]1(C)[C@]21CO1 | inactive |  |  | 9.9 µM | 3.7 µM | 9.6 µM | 
Cc1c2ccncc2c(C)c2c1[nH]c1ccccc12 [ELLIPTECINE] |  |  |  |  |  |  | IC50 (Vero; Chlorocebus sabaeus, Vero): 4.1 µM
C[C@@H]1[C@H](O)[C@@H](C)/C=C/C=C/C=C/C=C/C=C/C=C/C=C/[C@H](O[C@@H]2O[C@H](C)[C@@H](O)[C@H](N)[C@@H]2O)C[C@@H]2O[C@](O)(C[C@@H](O)C[C@@H](O)[C@H](O)CC[C@@H](O)C[C@@H](O)CC(=O)O[C@H]1C)C[C@H](O)[C@H]2C(=O)O [AMPHOTERICIN B] |  | 0.25 µg/mL (≈ 0.271 µM) | 0.5 µg/mL (≈ 0.541 µM) |  |  |  | 
Clc1ccc(COC(Cn2ccnc2)c2ccc(Cl)cc2Cl)c(Cl)c1 (configuration not stated) [MICONAZOLE] | 1 µg/mL (≈ 2.4 µM) |  |  |  |  |  | 
CC(=O)O[C@@H]1C[C@H]2O[C@@H]3C=C(C)CC[C@]3(C)[C@]1(C)[C@]21CO1 |  |  |  | 0.4 µM | 2.4 µM | 0.1 µM | 
CC(=O)O[C@@H]1C[C@H]2O[C@@H]3C=C(CO)CC[C@]3(C)[C@]1(C)[C@]21CO1 | inactive |  |  | 7.8 µM | 20.6 µM | 8.8 µM | 
CC1=C[C@H]2O[C@@H]3C[C@@H](O)[C@](C)([C@@]2(C)CC1)[C@]31CO1 [TRICHODERMOL] | inactive |  |  | 6.9 µM | 16.1 µM | 7.1 µM | 
